Measured values from article PMC10583827 (RSC Medicinal Chemistry, 2023).
Values joined by “and” are separate entries in the source; they are usually repeats but may differ in a detail not shown here. Identical values can stand only once. “Also recorded” adds a separate entry of the source.

Legend:
[1] = Cyclic voltammetry; format: physicochemical; conditions: acetonitrile; for ipa/ipc, ratio of anodic to cathodic current / ΔEp, wave potential separation (Epa − Epc): scan rate 100 mV s−1; for E1/2, half wave potential (E1/2 = (Epa + Epc)/2) / Epa, anodic wave potential / Epc, cathodic wave potential: scan rate 100 mV s−1, V vs. Ag/AgCl
How it was run: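 Test compound at 0.5 mM in anhydrous acetonitrile with 0.1 M […] as background electrolyte. Three-electrode cell: glassy carbon working, Pt wire counter, Ag/AgCl reference. Scanned from −1.7 to +1.0 V at 100 mV s−1 with a 20 mV E step, 6 cycles per compound, at 25 °C. Half-wave potentials were taken from the voltammograms.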

[2] = Host macrophage cytotoxicity, resazurin assay; format: cell-based; conditions: human, PMA-differentiated THP-1 cells (macrophages)
[3] = test system: L. donovani strain 9515 amastigotes; test: Intramacrophage antileishmanial assay; format: cell-based, Leishmania donovani; conditions: antimonial-resistant L. donovani; activity retained 72 hours post lysis
[4] = test system: Vero cells; test: General/basal cytotoxicity, resazurin assay
[5] = test system: L. major strain IR173 amastigotes; test: Intramacrophage antileishmanial assay; format: cell-based, Leishmania major; conditions: activity retained 72 hours post macrophage lysis
[6] = historical data ref 35; cited from earlier work

SMILES	ipa/ipc, ratio of anodic to cathodic current [1]	ΔEp, wave potential separation (Epa − Epc) [1]	E1/2, half wave potential (E1/2 = (Epa + Epc)/2) [1]	Epa, anodic wave potential [1]	Epc, cathodic wave potential [1]	IC50 at 72 h [2]	Cidal anti-amastigote activity against L. donovani [3]	Toxicity to mammalian cells, class in words [4]	Cidal anti-amastigote activity against L. major [5]	E1/2, half wave potential [6]
O=[N+]([O-])c1ccc(/C=N/N=C/c2ccccc2)o1 [1a, (1E,2E)-1-Benzylidene-2-[(5-nitrofuran-2-yl)methylene]hydrazine]	1.016	0.24 V	−0.88 V	−0.76 V	−1.00 V	> 100 µM	–	–	–	–
O=[N+]([O-])c1ccc(/C=N/N=C/c2ccccc2)s1 [1b, (1E,2E)-1-Benzylidene-2-[(5-nitrothiophen-2-yl)methylene]hydrazine]	1.032	0.22 V	−0.95 V	−0.84 V	−1.06 V	> 100 µM	cidal	moderate toxicity	–	–
O=[N+]([O-])c1ccc(/C=N/N=C/c2ccc(F)cc2)o1 [2a, (1E,2E)-1-(4-Fluorobenzylidene)-2-[(5-nitrofuran-2-yl)methylene]hydrazine]	0.990	0.28 V	−0.92 V	−0.78 V	−1.06 V	–	–	–	cidal	–
O=[N+]([O-])c1ccc(/C=N/N=C/c2ccc(F)cc2)s1 [2b, (1E,2E)-1-(4-Fluorobenzylidene)-2-[(5-nitrothiophen-2-yl)methylene]hydrazine]	1.022	0.22 V	−0.89 V	−0.78 V	−1.00 V	> 100 µM	–	low toxicity	–	–
O=[N+]([O-])c1ccc(/C=N/N=C/c2ccc(Cl)cc2)o1 [3a, (1E,2E)-1-(4-Chlorobenzylidene)-2-[(5-nitrofuran-2-yl)methylene]hydrazine]	0.967	0.28 V	−0.94 V	−0.80 V	−1.08 V	> 100 µM	–	low toxicity; also recorded: non-toxic	cidal	–
O=[N+]([O-])c1ccc(/C=N/N=C/c2ccc(Cl)cc2)s1 [3b, (1E,2E)-1-(4-Chlorobenzylidene)-2-[(5-nitrothiophen-2-yl)methylene]hydrazine]	0.889	0.22 V	−0.85 V	−0.74 V	−0.96 V	–	–	–	–	–
O=[N+]([O-])c1ccc(/C=N/N=C/c2ccc(Br)cc2)o1 [4a, (1E,2E)-1-(4-Bromobenzylidene)-2-[(5-nitrofuran-2-yl)methylene]hydrazine]	0.891	0.26 V	−0.93 V	−0.80 V	−1.06 V	> 100 µM	cidal	low toxicity; also recorded: non-toxic	cidal	–
O=[N+]([O-])c1ccc(/C=N/N=C/c2ccc(Br)cc2)s1 [4b, (1E,2E)-1-(4-Bromobenzylidene)-2-[(5-nitrothiophen-2-yl)methylene]hydrazine]	0.961	0.24 V	−0.92 V	−0.80 V	−1.04 V	–	–	–	–	–
O=[N+]([O-])c1ccc(/C=N/N=C/c2ccc(OCc3ccccc3)cc2)s1 [7b, (1E,2E)-1-[4-(Benzyloxy)benzylidene]-2-[(5-nitrothiophen-2-yl)methylene]hydrazine]	–	–	–	–	–	> 100 µM	–	low toxicity	–	–
O=C(Cn1ccnc1[N+](=O)[O-])NCc1ccccc1 [Bzn, benznidazole, reference compound]	–	–	–	–	–	> 100 µM	–	–	–	–
O=Cc1ccc([N+](=O)[O-])o1 [NFA, 5-nitro-2-furaldehyde, reference compound]	0.967	0.28 V	−0.88 V	−0.74 V	−1.02 V	–	–	–	–	–
NC(=O)N/N=C/c1ccc([N+](=O)[O-])o1 [NFZ, nitrofurazone, reference compound]	–	–	–	–	–	> 100 µM	–	–	–	–
O=Cc1ccc([N+](=O)[O-])s1 [NTA, 5-nitrothiophene-2-carboxaldehyde, reference compound]	0.755	0.20 V	−0.96 V	−0.86 V	−1.06 V	–	–	–	–	–
CC1CS(=O)(=O)CCN1/N=C/c1ccc([N+](=O)[O-])o1 (stereo not drawn) [NTX, Nifurtimox]	–	–	–	–	–	–	–	–	–	−0.88 V and −0.88 ^g V

Second part, led by results:

ipa/ipc, ratio of anodic to cathodic current [1]	ΔEp, wave potential separation (Epa − Epc) [1]	E1/2, half wave potential (E1/2 = (Epa + Epc)/2) [1]	Epa, anodic wave potential [1]	Epc, cathodic wave potential [1]	SMILES	IC50 at 72 h [2]	Cidal anti-amastigote activity against L. donovani [3]	Toxicity to mammalian cells, class in words [4]	Cidal anti-amastigote activity against L. major [5]	E1/2, half wave potential [6]
1.007	0.24 V	−0.94 V	−0.82 V	−1.06 V	Cc1ccc(/C=N/N=C/c2ccc([N+](=O)[O-])o2)cc1 [5a, (1E,2E)-1-(4-Methylbenzylidene)-2-[(5-nitrofuran-2-yl)methylene]hydrazine]	> 100 µM	–	low toxicity	–	–
1.000	0.24 V	−0.90 V	−0.78 V	−1.02 V	Cc1ccc(/C=N/N=C/c2ccc([N+](=O)[O-])s2)cc1 [5b, (1E,2E)-1-(4-Methylbenzylidene)-2-[(5-nitrothiophen-2-yl)methylene]hydrazine]	–	–	–	–	–
0.965	0.34 V	−0.85 V	−0.68 V	−1.02 V	COc1ccc(/C=N/N=C/c2ccc([N+](=O)[O-])o2)cc1 [6a, (1E,2E)-1-(4-Methoxybenzylidene)-2-[(5-nitrofuran-2-yl)methylene]hydrazine]	> 100 µM	cidal	–	–	–
0.990	0.24 V	−0.92 V	−0.80 V	−1.04 V	COc1ccc(/C=N/N=C/c2ccc([N+](=O)[O-])s2)cc1 [6b, (1E,2E)-1-(4-Methoxybenzylidene)-2-[(5-nitrothiophen-2-yl)methylene]hydrazine]	–	–	–	–	–
–	0.26 V	−0.91 V	−0.78 V	−1.04 V	O=[N+]([O-])c1ccc(/C=N/N=C/c2ccc(OCc3ccccc3)cc2)o1 [7a, (1E,2E)-1-[4-(Benzyloxy)benzylidene]-2-[(5-nitrofuran-2-yl)methylene]hydrazine]	> 100 µM	–	low toxicity	–	–
0.943	0.26 V	−0.95 V	−0.82 V	−1.08 V	O=[N+]([O-])c1ccc(/C=N/N=C/c2ccc(O)cc2)o1 [8a, 4-{(E)-{(E)-[(5-Nitrofuran-2-yl)methylene]hydrazono}methyl}phenol]	–	–	–	–	–
1.002	0.24 V	−0.94 V	−0.82 V	−1.06 V	O=[N+]([O-])c1ccc(/C=N/N=C/c2ccc(O)cc2)s1 [8b, 4-(E)-(E)-[(5-Nitrothiophen-2-yl)methylene]hydrazonomethylphenol]	–	cidal	moderate toxicity	–	–
0.963	0.22 V	−0.95 V	−0.84 V	−1.06 V	O=[N+]([O-])c1ccc(/C=N/N=C/c2ccc([N+](=O)[O-])o2)cc1 [9a, (1E,2E)-1-(4-Nitrobenzylidene)-2-[(5-nitrofuran-2-yl)methylene]hydrazine]	–	cidal	–	cidal	–
0.951	0.24 V	−0.94 V	−0.82 V	−1.06 V	O=[N+]([O-])c1ccc(/C=N/N=C/c2ccc([N+](=O)[O-])s2)cc1 [9b, (1E,2E)-1-(4-Nitrobenzylidene)-2-[(5-nitrothiophen-2-yl)methylene]hydrazine]	–	–	–	–	–
